The nature of data set [1]: Cytotoxicity against human DLD1 cells assessed as cell viability after 48 hrs by MTT assay. Type of data set: functional, cell-based. The following applies: DLD-1, 48 h. Background: Formazan colour is commonly taken as a measure of viable cells.
The nature of data set [2]: Cytotoxicity against human HCT8 cells assessed as cell viability after 48 hrs by MTT assay. In kind it is functional, cell-based. Conditions: HCT-8, 48 h.
Data set [3] is described as follows: Retention time of the compound by HPLC method. Type of data set: physicochemical.
Data set [4] deals with HCT-116. Kind of data set: Cytotoxicity against human HCT116 cells assessed as cell viability after 48 hrs by MTT assay. In kind it is functional, cell-based. The following applies: HCT-116, 48 h.
The subject of data set [5] is HCT-116. Kind of data set: Induction of apoptosis in human HCT116 cells assessed as increased level of procaspase-8 at 10 uM by Western blot analysis. In kind it is functional, cell-based. For orientation: A western blot detects proteins with antibodies after separation by electrophoresis.
Data set [6] is described as follows: Selectivity ratio of human HCT8 cells over human THP1 cells. In kind it is ADME, cell-based, THP-1. The following applies: HCT8 cells versus THP1 cells.
Data set [7] has as its system HCT-116. Kind of data set: Antitumor activity against human HCT116 cells xenografted in nude mouse assessed as reduction in tumor volume at 20 mg/kg measured up to 25 days. Details: scale not given: the % may be the effect or the level left. In kind it is functional.
The subject of data set [8] is HCT-116. Kind of data set: Induction of apoptosis in human HCT116 cells assessed as late apoptotic cells at 25 uM after 48 hrs using annexin-V FITC and propidium iodide staining by flow cytometry (reference value: 1.59%). In kind it is functional.
A short description of data set [9]: Cell cycle arrest in human DLD1 cells assessed as accumulation at sub-G1 phase at 50 uM after 48 hrs using propidium iodide staining by FACS analysis. In kind it is functional, cell-based. The following applies: DLD-1. A digest of the protocol:
(§1)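 Cells seeded at ~2 × 10^5 per well, treated after 24 h at 15, 25 and 50 μM for 48 h. Harvested by trypsin, washed in cold PBS and fixed in 70% ice-cold ethanol. RNase-treated 1 h at 37 °C, stained with propidium iodide (50 μg mL−1) 20 min at room temperature, and analysed by FACS. Triplicate, mean ± SD.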
For orientation: Flow cytometry measures light scatter and fluorescence of single cells or particles in a stream.

The test system of data set [10] is A549. Kind of data set: Selectivity for human HCT8 cells over human A549 cells. Type of data set: functional.
Data set [11] deals with HCT-116. Kind of data set: Induction of apoptosis in human HCT116 cells assessed as increased level of cleaved caspase-3 at 10 to 50 uM by Western blot analysis. Type of data set: functional, cell-based.
Data set [12] relates to HCT-116. Kind of data set: Inhibition of colony formation in human HCT116 cells at 15 uM after 2 weeks using crystal violet staining. Type of data set: functional. Conditions: HCT-116, 336 h.
The test system of data set [13] is HCT-116. Kind of data set: Induction of apoptosis in human HCT116 cells assessed as apoptotic cells at 25 uM after 48 hrs using annexin-V FITC and propidium iodide staining by flow cytometry relative to lithocholic acid. In kind it is functional.
The next data set has as its system DLD-1. Kind of data set: Inhibition of colony formation in human DLD1 cells at 15 to 50 uM after 2 weeks using crystal violet staining. In kind it is functional, cell-based. A digest of the protocol: (§2)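 Cells plated at 200 per well and treated after 24 h adherence at 15, 25 or 50 μM. Colonies stained with crystal violet after 2 weeks and counted. Plating efficiency taken from untreated wells, survival fraction from treated colony counts. Two experiments in duplicate, mean ± SD.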

The test system of data set [14] is HCT-116. Kind of data set: Cell cycle arrest in human HCT116 cells assessed as accumulation at sub-G1 phase at 50 uM after 48 hrs using propidium iodide staining by FACS analysis. In kind it is functional.
Data set [15] can be described thus: Cell cycle arrest in human HCT8 cells assessed as accumulation at sub-G1 phase at 50 uM after 48 hrs using propidium iodide staining by FACS analysis. Type of data set: functional, cell-based. The following applies: HCT-8. Put shortly: as §1
In data set [16] the test system is HCT-116. Kind of data set: Induction of apoptosis in human HCT116 cells xenografted in nude mouse assessed as increased level of cleaved caspase-8 at 20 mg/kg after 6 days by Western blot analysis relative to control. In kind it is functional, organism-based. Put shortly: (§3)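 Female nude mice, 6 weeks old, received 1.5 × 10^6 HCT-116 cells in the right flank. At ~750 mm3 mice were split into groups of 5 and dosed from day 19 at 20 mg kg−1 near the tumour, vehicle as control. Tumours were harvested at sacrifice on day 25 and homogenised in RIPA buffer. Equal protein loaded, transferred to PVDF, blocked in 5% milk/TBST, primary antibodies overnight at 4 °C, HRP secondary, ECL detection.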

A short description of data set [17]: Selectivity ratio of human HCT116 cells over CHO cells. Type of data set: cell-based. The following applies: Chinese hamster (CHO), HCT116 cells versus CHO cells.
The test system of data set [18] is HCT-116. Kind of data set: Ratio of lithocholic acid IC50 to compound IC50 for human HCT116 cells assessed as cell viability after 48 hrs by MTT assay. Type of data set: functional.
Data set [19] has as its system HCT-116. Kind of data set: Induction of apoptosis in human HCT116 cells assessed as early apoptotic cells at 50 uM after 48 hrs using annexin-V FITC and propidium iodide staining by flow cytometry (reference value: 4.80%). Type of data set: functional.
Data set [20] has as its system HCT-8. Kind of data set: Inhibition of colony formation in human HCT8 cells at 15 to 50 uM after 2 weeks using crystal violet staining. In kind it is functional, cell-based. Put shortly: as §2
The subject of data set [21] is A549. Kind of data set: Selectivity ratio of human DLD1 cells over human A549 cells. In kind it is functional.
For data set [22], the system named is HCT-116. Kind of data set: Induction of apoptosis in human HCT116 cells assessed as apoptotic cells at 50 uM after 48 hrs using annexin-V FITC and propidium iodide staining by flow cytometry relative to lithocholic acid. In kind it is functional.
The test system of data set [23] is HCT-116. Kind of data set: Induction of apoptosis in human HCT116 cells assessed as late apoptotic cells at 50 uM after 48 hrs using annexin-V FITC and propidium iodide staining by flow cytometry (reference value: 1.59%). Type of data set: functional.
Data set [24] has as its system HCT-8. Kind of data set: Ratio of lithocholic acid IC50 to compound IC50 for human HCT8 cells assessed as cell viability after 48 hrs by MTT assay. In kind it is functional.
The subject of data set [25] is HCT-116. Kind of data set: Antitumor activity against human HCT116 cells xenografted in nude mouse assessed as reduction in tumor volume at 20 mg/kg after 6 days. In kind it is functional. Further details: scale not given: the % may be the effect or the level left.
Data set [26] has as its system HCT-116. Kind of data set: Induction of apoptosis in human HCT116 cells assessed as late apoptotic cells at 15 uM after 48 hrs using annexin-V FITC and propidium iodide staining by flow cytometry (reference value: 1.59%). Type of data set: functional.
Data set [27] deals with HCT-116. Kind of data set: Induction of apoptosis in human HCT116 cells assessed as early apoptotic cells at 15 uM after 48 hrs using annexin-V FITC and propidium iodide staining by flow cytometry (reference value: 4.80%). In kind it is functional.
In data set [28] the test system is HCT-116. Kind of data set: Inhibition of colony formation in human HCT116 cells at 50 uM after 2 weeks using crystal violet staining. Type of data set: functional, cell-based. A digest of the protocol: as §2
Data set [29] relates to HCT-116. Kind of data set: Induction of apoptosis in human HCT116 cells assessed as increased level of cleaved caspase-7 at 10 to 50 uM by Western blot analysis. Type of data set: functional, cell-based.
Data set [30] relates to HCT-116. Kind of data set: Induction of apoptosis in human HCT116 cells xenografted in nude mouse assessed as increased level of cleaved caspase-7 at 20 mg/kg after 6 days by Western blot analysis relative to control. In kind it is functional, organism-based. A digest of the protocol: as §3
The nature of data set [31]: Selectivity ratio of human HCT8 cells over CHO cells. Conditions: Chinese hamster (CHO), HCT8 cells versus CHO cells. Type of data set: ADME, cell-based.
For data set [32], the system named is HCT-116. Kind of data set: Induction of apoptosis in human HCT116 cells xenografted in nude mouse assessed as increased level of cleaved caspase-3 at 20 mg/kg after 6 days by Western blot analysis relative to control. In kind it is functional, organism-based. Put shortly: as §3
The subject of data set [33] is HCT-116. Kind of data set: Induction of apoptosis in human HCT116 cells assessed as decreased level of procaspase-8 at 50 uM by Western blot analysis. In kind it is functional, cell-based.
Data set [34] is described as follows: Selectivity ratio of human DLD1 cells over CHO cells. Type of data set: cell-based. Conditions: Chinese hamster (CHO), DLD1 cells versus CHO cells.
Data set [35] concerns A549. Kind of data set: Selectivity ratio of human HCT116 cells over human A549 cells. In kind it is functional.
Data set [36] in a line: Toxicity in RBC (unknown origin) assessed as hemolytic activity. Type of data set: cell-based, Erythrocyte. The following applies: red blood cells.
A short description of data set [37]: Selectivity ratio of human HCT116 cells over human THP1 cells. In kind it is ADME, cell-based, HCT-116. Conditions: HCT116 cells versus THP1 cells.
Data set [38] is described as follows: Selectivity ratio of human DLD1 cells over human THP1 cells. In kind it is ADME, cell-based, THP-1. The following applies: DLD1 cells versus THP1 cells.
The test system of data set [39] is HCT-116. Kind of data set: Induction of apoptosis in human HCT116 cells assessed as early apoptotic cells at 25 uM after 48 hrs using annexin-V FITC and propidium iodide staining by flow cytometry (reference value: 4.80%). In kind it is functional.

The source of these data is ChEMBL document CHEMBL3621166, “Synthesis, Structure-Activity Relationship, and Mechanistic Investigation of Lithocholic Acid Amphiphiles for Colon Cancer Therapy” (Medchemcomm, 2015).

Active and inactive are the calls of the source. No cut-off for these calls is given here. Some results are limits rather than exact numbers.

Regarding `COC(=O)CC[C@@H](C)[C@H]1CC[C@H]2[C@@H]3CC[C@@H]4C[C@H](OC(=O)C[n+]5ccc(N(C)C)cc5)CC[C@]4(C)[C@H]3CC[C@]12C.[Cl-]`, the half-maximal inhibitory concentration (IC50) – broadly, the midpoint of a concentration-inhibition curve – in data set [1] was 17 µM; in data set [2], 59.1 µM; in the data set on HCT-116 [4], 13.2 µM. Moreover, the Retention_time in data set [3] is reported as 7.9 min.
In the case of `COC(=O)CC[C@@H](C)[C@H]1CC[C@H]2[C@@H]3CC[C@@H]4C[C@H](OC(=O)C[N+]5(C)CCCCC5)CC[C@]4(C)[C@H]3CC[C@]12C.[Cl-]`, in the data set on HCT-116 [5], the result was inactive. Besides, the selectivity ratio in [6] worked out at 5; in the data set with A549 [10], 2; in data set [17], 3; with A549 [21], 2; in data set [31], 5; in data set [34], 5. Further, the values for the selectivity ratio (in the data set on A549 [35]; in data set [37]; in data set [38]) were 2, 5 and 5, respectively. Moreover, the Activity in the data set on HCT-116 [7] worked out at 75%; with HCT-116 [8] it was 15.78%; in [9] it was 80%; in the data set on HCT-116 [14] it was 80%; in [15], 40%; with HCT-116 [19], 41.19%. In addition, the Activity in the data set with HCT-116 [23] worked out at 26.63%; in the data set on HCT-116 [25] it was 75%; in the data set on HCT-116 [26], 12.47%; in the data set on HCT-116 [27] it was 9.04%; in the data set with HCT-116 [39], 23.57%. Moreover, the outcome in the data set on HCT-116 [11], in the data set with HCT-116 [16], with HCT-116 [29], in the data set with HCT-116 [30], in the data set with HCT-116 [32] and in the data set on HCT-116 [33] was Active. Testing at 15 µM in the data set with HCT-116 [12] gave an inhibition of 50%. The Ratio with HCT-116 [13] is 1.3; in the data set on HCT-116 [22], 2. Besides, the inhibition result in the data set on DLD-1, in the data set with HCT-8 [20] and in the data set with HCT-116 [28] was “Active” in each case. Further, the “Ratio IC50” value in the data set on HCT-116 [18] and with HCT-8 [24] was 6 throughout. The IC50 stood at 13.7 µM in data set [1], 14.7 µM in [2] and 11.7 µM in the data set on HCT-116 [4]. The same molecule returned a Retention_time in data set [3] of 8.12 min. Moreover, the HC50 (commonly the concentration that lyses half of the red blood cells) in [36] was above 1 mM.
As for `COC(=O)CC[C@@H](C)[C@H]1CC[C@H]2[C@@H]3CC[C@@H]4C[C@H](OC(=O)C[N+]5(C)CCCC5)CC[C@]4(C)[C@H]3CC[C@]12C.[Cl-]`, the results for the IC50 (in data set [1]; in data set [2]; with HCT-116 [4]) were 17 µM, 36.4 µM and 17.8 µM, respectively. In data set [3], this molecule returned a Retention_time of 8.23 min.
Regarding `COC(=O)CC[C@@H](C)[C@H]1CC[C@H]2[C@@H]3CC[C@@H]4C[C@H](OC(=O)CN)CC[C@]4(C)[C@H]3CC[C@]12C`, the results for the IC50 (in data set [1]; in data set [2]; in the data set on HCT-116 [4]) were 29.4 µM, 30.7 µM and 36.7 µM, respectively.
With `COC(=O)CC[C@@H](C)[C@H]1CC[C@H]2[C@@H]3CC[C@@H]4C[C@H](OC(=O)C[N+](C)(C)C)CC[C@]4(C)[C@H]3CC[C@]12C.[Cl-]`, the results for the 50% inhibitory concentration (IC50) (in data set [1]; in data set [2]; in the data set with HCT-116 [4]) were 53 µM, 37 µM and 38.1 µM, respectively. The molecule further registered a Retention_time in data set [3] of 7.94 min.
